The source made the active and inactive calls.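 The calls were made as follows: active = IC50 of 80 µM or lower; inactive = the rest.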

The target in the assay is glucose-6-phosphate dehydrogenase-6-phosphogluconolactonase (PfGluPho) [Plasmodium falciparum 3D7]. Nature of the assay: PfG6PD enzyme inhibitors, kinetic orthogonal readout, SAR follow-up, orthogonal assay for PfG6PD antimalarial inhibitor project, biochemical, kinetic direct NADPH detection, set 3 (AID 602425). Particulars: recombinant PfG6PDH, direct NADPH fluorescence kinetic. In a few lines: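 Test system: PfG6PDH, the glucose-6-phosphate dehydrogenase of Plasmodium falciparum | Quantity: PfG6PDH at 0.2 µg/mL final | Also added: Glucose-6-phosphate 20 µM plus NADP 3 µM, final amounts | Dosing: Test compounds in dose-response series | Timing: Fluorescence reads repeated every 5 min | Detection: NADPH fluorescence, 340 nm excitation, 450 nm emission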
As to `CN1CCCCC1CNC(=O)c1ccc2c(c1)NC(=O)c1ccccc1S2` (configuration not stated), the IC50 – broadly, the concentration that gives 50% inhibition – is 71.4 µM.
As for `CCN1CCC[C@@H]1CNC(=O)c1ccc2c(c1)NC(=O)c1cccc(C)c1S2`, the IC50 is 0.212 µM.
Consider `CCN1CCC[C@@H]1CNC(=O)c1ccc2c(c1)NC(=O)c1cc(C)ccc1S2`, for which the IC50 is 24.4 µM.
Regarding `CCCCN1CCCC1CNC(=O)c1ccc2c(c1)NC(=O)c1ccccc1S2` (configuration not stated), the 50% inhibitory concentration (IC50) is 18.5 µM.
Regarding `CCN1CCCCC1CNC(=O)c1ccc2c(c1)NC(=O)c1ccccc1S2` (configuration not stated), the IC50 is > 80 µM (inactive).
The figure for `CCCN1CCC(NC(=O)c2ccc3c(c2)NC(=O)c2ccccc2S3)C1` (configuration not stated) is > 80 µM (inactive).
Consider `CCN1CCC[C@@H]1CNC(=O)c1ccc2c(c1)NC(=O)c1ccccc1N2`, for which the IC50 is > 80 µM (inactive).
To `O=C(NCC1CCCCN1)c1ccc2c(c1)NC(=O)c1ccccc1S2` (configuration not stated) belongs 41.4 µM.
The figure for `CCN1CCC(NC(=O)c2ccc3c(c2)NC(=O)c2ccccc2S3)C1` (configuration not stated) is > 80 µM (inactive); for `CCCN1CCC[C@@H]1CNC(=O)c1ccc2c(c1)NC(=O)c1ccccc1S2` it is 11.4 µM.
The figure for `CN1CCCC1CNC(=O)c1ccc2c(c1)NC(=O)c1ccccc1S2` (configuration not stated) is 23.3 µM; for `O=C(NC[C@H]1CCCN1)c1ccc2c(c1)NC(=O)c1ccccc1S2` it is 40.3 µM; for `CN1CCC(NC(=O)c2ccc3c(c2)NC(=O)c2ccccc2S3)C1` (configuration not stated) it is > 80 µM (inactive).
With `CCN1CCC[C@@H]1CNC(=O)c1ccc2c(c1)NC(=O)c1cc(F)ccc1S2`, the 50% inhibitory concentration (IC50) is 49.1 µM.
As for `CCN1CCC[C@@H]1CNC(=O)c1ccc2c(c1)NC(=O)c1ccc(F)cc1S2`, the IC50 is 4.34 µM.
Turning to `CCCN1CCCCC1CNC(=O)c1ccc2c(c1)NC(=O)c1ccccc1S2` (configuration not stated), the 50% inhibitory concentration (IC50) is 62.6 µM.
For the molecule `CCCCCCN1CCCC1CNC(=O)c1ccc2c(c1)NC(=O)c1ccccc1S2` (configuration not stated), the IC50 is 42.2 µM.

Values taken from PubChem BioAssay AID602425 (Sanford-Burnham Center for Chemical Genomics, 2012).
